Reference: ChEMBL document CHEMBL1143693, “Cancer chemopreventive effects of cycloartane-type and related triterpenoids in in vitro and in vivo models” (J Nat Prod, 2007)
Blank lines part the entries; values can stand above or below the compound they belong to. Activity calls are given as the source filed them. The rule behind the calls is not given here.

Assays:
Human gammaherpesvirus 4 [1] = assay: Inhibition of TPA-induced Epstein-Barr virus early antigen activation assessed as EBV-EA induction in Raji cells at 0.32 nM after 48 hrs relative to TPA; values are per cent of control; conditions: human gammaherpesvirus 4, Raji
Human gammaherpesvirus 4 [2] = assay: Inhibition of TPA-induced Epstein-Barr virus early antigen activation assessed as EBV-EA induction in Raji cells at 3.2 nM after 48 hrs relative to TPA; values are per cent of control; conditions: human gammaherpesvirus 4, Raji
[3] = Scavenging activity against NO generation in human Chang liver cells assessed as inhibition of NOR1-activation at 350 nM relative to NOR1; assay type: functional
Human gammaherpesvirus 4 [4] = assay: Inhibition of TPA-induced Epstein-Barr virus early antigen activation assessed as EBV-EA induction in Raji cells at 320 nM after 48 hrs relative to TPA; values are per cent of control; conditions: human gammaherpesvirus 4, Raji
Human gammaherpesvirus 4 [5] = assay: Inhibition of TPA-induced Epstein-Barr virus early antigen activation in Raji cells after 48 hrs; assay type: functional, organism-based; conditions: human gammaherpesvirus 4, Raji
Raji = assay: Cell viability of Raji cells at 320 nM; assay type: functional, Homo sapiens
Human gammaherpesvirus 4 [6] = assay: Inhibition of TPA-induced Epstein-Barr virus early antigen activation assessed as EBV-EA induction in Raji cells at 32 nM after 48 hrs relative to TPA; values are per cent of control; conditions: human gammaherpesvirus 4, Raji
Mus musculus [7] = species: Mus musculus; assay: Inhibition of TPA-induced skin tumor promotion in ICR mouse assessed as incidence of skin papilloma at 85 nmol after 10 weeks; assay type: functional
Method in brief: (§1)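 Specific pathogen-free ICR mice, 15 per group, were initiated with DMBA and promoted with TPA, with or without 85 nmol compound. Papilloma incidence and mean papillomas per mouse were recorded up to 20 weeks of promotion. Groups were compared by Student's t-test.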

Mus musculus [8] = species: Mus musculus; assay: Inhibition of TPA-induced skin tumor promotion in ICR mouse assessed as reduction in number of skin papillomas at 85 nmol; assay type: functional, organism-based
Method in brief: as §1

Mus musculus [9] = species: Mus musculus; assay: Inhibition of TPA-induced skin tumor promotion in ICR mouse assessed as incidence of skin papilloma at 85 nmol after 20 weeks; assay type: functional; conditions: values are per cent of control
Method in brief: as §1

Structure (SMILES): C=C(CC[C@@H](C)[C@H]1CC[C@@]2(C)[C@@H]3CC[C@H]4[C@H](C)[C@H](O)CC[C@@]45C[C@@]35CC[C@]12C)C(C)C
level, % of control at 0.00032 µM (Human gammaherpesvirus 4 [1]): 95.9%
level, % of control at 0.0032 µM (Human gammaherpesvirus 4 [2]): 73.1%
Activity [3]: 1.6
level, % of control at 0.32 µM (Human gammaherpesvirus 4 [4]): 0%
IC50 (Human gammaherpesvirus 4 [5]): 9.4 nM
Activity (Raji): 70%
level, % of control at 0.032 µM (Human gammaherpesvirus 4 [6]): 30.5%

Structure (SMILES): C[C@@H]1[C@@H](O)CC[C@]23C[C@]24CC[C@]2(C)[C@@H]([C@H](C)CC[C@H](O)C(C)(C)O)CC[C@@]2(C)[C@@H]4CC[C@@H]13
level, % of control at 0.00032 µM (Human gammaherpesvirus 4 [1]): 88.8%
level, % of control at 0.0032 µM (Human gammaherpesvirus 4 [2]): 61.3%
Activity [3]: 1.7
level, % of control at 0.32 µM (Human gammaherpesvirus 4 [4]): 0%
IC50 (Human gammaherpesvirus 4 [5]): 6.7 nM
Activity (Raji): 70%
level, % of control at 0.032 µM (Human gammaherpesvirus 4 [6]): 17.1%

Structure (SMILES): C/C(=C\C[C@@H](C)[C@H]1CC[C@@]2(C)[C@@H]3CC[C@H]4C(C)(C)[C@@H](O)CC[C@@]45C[C@@]35CC[C@]12C)C(C)C [(23E)-CYCLOSADOL]
level, % of control at 0.00032 µM (Human gammaherpesvirus 4 [1]): 95.2%
level, % of control at 0.0032 µM (Human gammaherpesvirus 4 [2]): 72.8%
Activity [3]: 2
level, % of control at 0.32 µM (Human gammaherpesvirus 4 [4]): 0%
IC50 (Human gammaherpesvirus 4 [5]): 9.9 nM
Activity (Raji): 70%
level, % of control at 0.032 µM (Human gammaherpesvirus 4 [6]): 31.4%

Structure (SMILES): C=C(CC[C@@H](C)[C@H]1CC[C@@]2(C)[C@@H]3CC[C@H]4CC(=O)CC[C@@]45C[C@@]35CC[C@]12C)C(C)C
level, % of control at 0.00032 µM (Human gammaherpesvirus 4 [1]): 95.6%
level, % of control at 0.0032 µM (Human gammaherpesvirus 4 [2]): 73.8%
Activity [3]: 1.5
level, % of control at 0.32 µM (Human gammaherpesvirus 4 [4]): 0%
IC50 (Human gammaherpesvirus 4 [5]): 10.2 nM
Activity (Raji): 70%
level, % of control at 0.032 µM (Human gammaherpesvirus 4 [6]): 33.2%

Structure (SMILES): CC(C)CCC[C@@H](C)[C@H]1CC[C@@]2(C)[C@@H]3CC[C@H]4C[C@@H](O)CC[C@@]45C[C@@]35CC[C@]12C [POLLINASTANOL]
level, % of control at 0.00032 µM (Human gammaherpesvirus 4 [1]): 95.9%
level, % of control at 0.0032 µM (Human gammaherpesvirus 4 [2]): 73.1%
Activity [3]: 1.5
level, % of control at 0.32 µM (Human gammaherpesvirus 4 [4]): 0%
IC50 (Human gammaherpesvirus 4 [5]): 9.9 nM
Activity (Raji): 70%
level, % of control at 0.032 µM (Human gammaherpesvirus 4 [6]): 31.7%

Structure (SMILES): C=C(CC[C@@H](C)[C@H]1CC[C@@]2(C)[C@@H]3CC[C@H]4C[C@@H](OC(C)=O)CC[C@@]45C[C@@]35CC[C@]12C)C(C)C
level, % of control at 0.00032 µM (Human gammaherpesvirus 4 [1]): 96.3%
level, % of control at 0.0032 µM (Human gammaherpesvirus 4 [2]): 73.1%
Activity [3]: 1.5
level, % of control at 0.32 µM (Human gammaherpesvirus 4 [4]): 0%
IC50 (Human gammaherpesvirus 4 [5]): 10 nM
Activity (Raji): 70%
level, % of control at 0.032 µM (Human gammaherpesvirus 4 [6]): 31.4%

Structure (SMILES): C=C(CC[C@@H](C)[C@H]1CC[C@@]2(C)[C@@H]3CC[C@H]4C[C@@H](O)CC[C@@]45C[C@@]35CC[C@]12C)C(C)C
level, % of control at 0.00032 µM (Human gammaherpesvirus 4 [1]): 95.8%
level, % of control at 0.0032 µM (Human gammaherpesvirus 4 [2]): 72.7%
Activity [3]: 1.5
level, % of control at 0.32 µM (Human gammaherpesvirus 4 [4]): 0%
IC50 (Human gammaherpesvirus 4 [5]): 9.5 nM
Activity (Raji): 70%
level, % of control at 0.032 µM (Human gammaherpesvirus 4 [6]): 30.5%

Continued, in another order:

IC50 (Human gammaherpesvirus 4 [5]): 9.5 nM
Structure (SMILES): COC(C)(C)[C@@H](O)CC[C@@H](C)[C@H]1CC[C@@]2(C)[C@@H]3CC[C@H]4C(C)(C)[C@@H](O)CC[C@@]45C[C@@]35CC[C@]12C
level, % of control at 0.00032 µM (Human gammaherpesvirus 4 [1]): 95.9%
level, % of control at 0.0032 µM (Human gammaherpesvirus 4 [2]): 74.5%
Activity [3]: 1.8
level, % of control at 0.32 µM (Human gammaherpesvirus 4 [4]): 0%
Activity (Raji): 70%
level, % of control at 0.032 µM (Human gammaherpesvirus 4 [6]): 30.7%

IC50 (Human gammaherpesvirus 4 [5]): 6.1 nM
Structure (SMILES): CC(C)C(O)(CO)CC[C@@H](C)[C@H]1CC[C@@]2(C)[C@@H]3CC[C@H]4C(C)(C)[C@@H](O)CC[C@@]45C[C@@]35CC[C@]12C (some centres not stated)
Papilloma incidence % (Mus musculus [7]): 20%
level, % of control at 0.00032 µM (Human gammaherpesvirus 4 [1]): 81%
level, % of control at 0.0032 µM (Human gammaherpesvirus 4 [2]): 63.2%
Activity [3]: 2.2
Activity (Mus musculus [8]): Active
level, % of control at 0.32 µM (Human gammaherpesvirus 4 [4]): 0%
Activity (Raji): 70%
response, % of control (Mus musculus [9]): 80%
level, % of control at 0.032 µM (Human gammaherpesvirus 4 [6]): 13%

IC50 (Human gammaherpesvirus 4 [5]): 9 nM
Structure (SMILES): CC(C)=CCC[C@@H](C)C1=CC[C@@]2(C)[C@@H]3CC[C@H]4C(C)(C)[C@@H](O)CC[C@@]45C[C@@]35CC[C@]12C [CIMICIFUGENOL]
level, % of control at 0.00032 µM (Human gammaherpesvirus 4 [1]): 93.8%
level, % of control at 0.0032 µM (Human gammaherpesvirus 4 [2]): 72.6%
Activity [3]: 1.8
level, % of control at 0.32 µM (Human gammaherpesvirus 4 [4]): 0%
Activity (Raji): 70%
level, % of control at 0.032 µM (Human gammaherpesvirus 4 [6]): 26.8%

IC50 (Human gammaherpesvirus 4 [5]): 6.7 nM
Structure (SMILES): COCC(O)(CC[C@@H](C)[C@H]1CC[C@@]2(C)[C@@H]3CC[C@H]4C(C)(C)[C@@H](O)CC[C@@]45C[C@@]35CC[C@]12C)C(C)C (some centres not stated)
Papilloma incidence % (Mus musculus [7]): 27%
level, % of control at 0.00032 µM (Human gammaherpesvirus 4 [1]): 83.1%
level, % of control at 0.0032 µM (Human gammaherpesvirus 4 [2]): 65.4%
Activity [3]: 2.1
Activity (Mus musculus [8]): Active
level, % of control at 0.32 µM (Human gammaherpesvirus 4 [4]): 0%
Activity (Raji): 70%
response, % of control (Mus musculus [9]): 87%
level, % of control at 0.032 µM (Human gammaherpesvirus 4 [6]): 15.2%

IC50 (Human gammaherpesvirus 4 [5]): 8.8 nM
Structure (SMILES): C=C(C)[C@@H](CC)CC[C@@H](C)[C@H]1CC[C@@]2(C)[C@@H]3CC[C@H]4C(C)(C)[C@@H](O)CC[C@@]45C[C@@]35CC[C@]12C [POLYSTHICOL (24S)]
level, % of control at 0.00032 µM (Human gammaherpesvirus 4 [1]): 93.1%
level, % of control at 0.0032 µM (Human gammaherpesvirus 4 [2]): 69.1%
Activity [3]: 2
level, % of control at 0.32 µM (Human gammaherpesvirus 4 [4]): 0%
Activity (Raji): 70%
level, % of control at 0.032 µM (Human gammaherpesvirus 4 [6]): 28.9%

IC50 (Human gammaherpesvirus 4 [5]): 10 nM
Structure (SMILES): CC(C)C(C)CC[C@@H](C)[C@H]1CC[C@@]2(C)[C@@H]3CC[C@H]4[C@H](C)[C@@H](O)CC[C@@]45C[C@@]35CC[C@]12C (some centres not stated)
level, % of control at 0.00032 µM (Human gammaherpesvirus 4 [1]): 96.8%
level, % of control at 0.0032 µM (Human gammaherpesvirus 4 [2]): 73.4%
Activity [3]: 1.6
level, % of control at 0.32 µM (Human gammaherpesvirus 4 [4]): 0%
Activity (Raji): 70%
level, % of control at 0.032 µM (Human gammaherpesvirus 4 [6]): 31.8%
